What was measured:
Assay type in all cases: functional
[1] = Antioxidant activity assessed as superoxide radical scavenging activity by xanthine oxidase method
Summary of the method: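 Superoxide generated by xanthine/xanthine oxidase in 50 mM potassium phosphate buffer (pH 7.8) containing 1 mM EDTA, 0.04 mM NBT, 0.18 mM xanthine and 250 mU/mL xanthine oxidase. Samples tested at a series of concentrations. Incubation 30 min at 37 C in the dark. Superoxide reduction of NBT to blue formazan used as read-out. IC50 determined.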

[2] = Ratio of IC50 for drug to trolox for ABTS radical scavenging activity
Summary of the method: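 ABTS radical cation made from 7 mM aqueous ABTS stock reacted with 2.45 mM potassium persulfate, left 12 h in the dark. Radical solution mixed with samples in ethanol. Absorbance read at 734 nm up to 6 min after mixing. IC50 expressed relative to trolox.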

[3] = Ratio of IC50 for drug to trolox for DPPH radical scavenging activity

SMILES | IC50 [1] [µM] | Ratio IC50 [2] | Ratio IC50 [3]
CC(=O)C1(O)C(c2cc3oc(=O)c4cc(O)c(O)cc4c3c(=O)o2)=Cc2cc(O)c(O)cc21 (stereo unspecified) | 90.8 | 0.58 | 1.42
Cc1cc(=O)cc(-c2cc(O)c(O)cc2-c2c(O)cc(/C=C/c3ccc(O)c(O)c3)oc2=O)o1 | 97.6 | 0.65 | 0.82
O=C(O)/C=C/c1ccc(O)c(O)c1 [CAFFEIC ACID] | 10.2 | 0.66 | 0.41
O=c1oc2cc(/C=C/c3ccc(O)c(O)c3)oc(=O)c2c2cc(O)c(O)cc12 [PHELLIGRIDIN D] | 85.5 | 0.33 | 1.51
CC1=CC(=O)C2(O1)C(c1cc3oc(=O)c4cc(O)c(O)cc4c3c(=O)o1)=Cc1cc(O)c(O)cc12 (stereo unspecified) [PHELLIGRIDIN E] | 120 | 0.4 | 1.57
O=C1C=C(/C=C/c2ccc(O)c(O)c2)OC12C(c1cc3oc(=O)c4cc(O)c(O)cc4c3c(=O)o1)=Cc1cc(O)c(O)cc12 (stereo unspecified) [PHELLIGRIDIN G] | 92.3 | 0.43 | 1.48
O=c1oc(/C=C/c2ccc(O)c(O)c2)cc(O)c1-c1cc(O)c(O)cc1/C=C/c1cc2oc(=O)c3cc(O)c(O)cc3c2c(=O)o1 [PHELLIGRIDIN I] | 93.6 | 0.43 | 1.45
